Measured values taken from ChEMBL document CHEMBL1275544, “Effect of therapeutic chemical agents in vitro and on experimental meningoencephalitis due to Naegleria fowleri” (Antimicrob Agents Chemother, 2008).
Values after ≈ are worked out from the molar mass of the structure shown. Active and inactive are the calls of the source. No cut-off for these calls is given here.

Tests used:
[1] = Hepatotoxicity in BALB/c mouse hepatocytes assessed as change in cell morphology at 20 mg/kg, ip by histopathological analysis; assay type: toxicity, organism-based, Hepatocyte; set-up: dose 20 mg/kg, route intraperitoneal
Procedure, shortened: (§1)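 Toxicity histology: BALB/c mice dosed i.p. at 20 mg/kg in saline. Liver and kidney fixed in 10% neutral buffered formalin, paraffin-embedded, H&E-stained, and complete cross-sections examined by light microscopy (×100, ×400) for hepatocyte and renal cortical tubule size and shape.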

Mus musculus [2] = test: Renal toxicity in BALB/c mouse assessed as change in renal cortical tubule morphology at 20 mg/kg, ip by histopathological analysis; assay type: organism-based; set-up: dose 20 mg/kg, route intraperitoneal; conditions: in vivo; procedure, shortened: as §1
Naegleria fowleri [3] = test: Antiparasitic activity against Naegleria fowleri ATCC 30215 trophozoites after 4 days; assay type: functional; conditions: ATCC 30215, 96 h, read-out: MIC100
Mus musculus [4] = test: Blood urea nitrogen level in BALB/c mouse serum at 10 mg/kg, ip; assay type: ADME, organism-based; set-up: dose 10 mg/kg, route intraperitoneal; conditions: in vivo
Procedure, shortened: (§2)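 Renal toxicity check: BALB/c mice given drug i.p. at 5, 10, 20 or 50 mg/kg (saline vehicle), or saline as negative control. Blood collected once daily for 3 days. Serum blood urea nitrogen measured on a clinical chemical analyzer.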

Mus musculus [5] = test: Blood urea nitrogen level in BALB/c mouse serum at 20 mg/kg, ip; assay type: ADME, organism-based; set-up: dose 20 mg/kg, route intraperitoneal; conditions: in vivo; procedure, shortened: as §2
Naegleria fowleri [6] = test: Antiparasitic activity against Naegleria fowleri ATCC 30215 trophozoites at 25 ug/ml on day 6 by LDH release assay; assay type: functional
Procedure, shortened: (§3)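 Supernatant sampled on days 2, 4, 6, mixed with CytoTox96 reagent for 30 min at room temperature, stopped, A490 read. Cytotoxicity % = (sample − spontaneous)/(maximum − spontaneous) ×100. Means ± SE of three experiments in triplicate.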

Naegleria fowleri [7] = test: Antiparasitic activity against Naegleria fowleri ATCC 30215 trophozoites infected in BALB/c mouse brain by histopathology analysis; assay type: functional, organism-based; conditions: ATCC30215
Procedure, shortened: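 Female BALB/c mice, 7 weeks old, infected intranasally under secobarbital with 10^4 trophozoites grown 3 days in Nelson's medium at 37°C. Drugs given i.p. in saline on days 3, 7, 11. Brains of dead mice or mice surviving 1 month fixed in 10% neutral buffered formalin, paraffin-embedded, H&E-stained and examined by light microscopy. 20 mice/group.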

Naegleria fowleri [8] = test: Antiparasitic activity against Naegleria fowleri ATCC 30215 trophozoites infected in BALB/c mouse assessed as mean time to death at 20 mg/kg, ip administered on days 3, 7 and 11 postinfection; assay type: functional, ATCC30215; conditions: route intraperitoneal
Procedure, shortened: (§4)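 Female BALB/c mice, 7 weeks old, were infected intranasally under secobarbital anaesthesia with 10^4 trophozoites grown 3 days in Nelson's medium at 37°C. Drug was dissolved in saline and given as 100 µl intraperitoneally, starting day 3; controls received saline; 20 mice per group. Deaths were recorded daily for 1 month and mean time to death computed per group. Cause of death was confirmed by brain-tissue culture.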

Naegleria fowleri [9] = test: Antiparasitic activity against Naegleria fowleri ATCC 30215 trophozoites at 100 ug/ml on day 4 by LDH release assay; assay type: functional; procedure, shortened: as §3
Naegleria fowleri [10] = test: Antiparasitic activity against Naegleria fowleri ATCC 30215 trophozoites infected in BALB/c mouse assessed as mouse survival at 20 mg/kg, ip administered on days 3, 7 and 11 postinfection; assay type: functional, ATCC30215; conditions: route intraperitoneal; procedure, shortened: as §4
Naegleria fowleri [11] = test: Antiparasitic activity against Naegleria fowleri ATCC 30215 trophozoites after 6 days; assay type: functional; conditions: ATCC 30215, 144 h, read-out: MIC100
Naegleria fowleri [12] = test: Antiparasitic activity against Naegleria fowleri ATCC 30215 trophozoites infected in BALB/c mouse assessed as mouse survival at 20 mg/kg, ip administered on days 3 and 7 postinfection; assay type: functional, ATCC30215; conditions: route intraperitoneal; procedure, shortened: as §4
Mus musculus [13] = test: Blood urea nitrogen level in BALB/c mouse serum at 50 mg/kg, ip; assay type: ADME, organism-based; set-up: dose 50 mg/kg, route intraperitoneal; conditions: in vivo; procedure, shortened: as §2
Naegleria fowleri [14] = test: Antiparasitic activity against Naegleria fowleri ATCC 30215 trophozoites after 2 days; assay type: functional; conditions: ATCC 30215, 48 h, read-out: MIC100
Mus musculus [15] = test: Renal toxicity in BALB/c mouse assessed as necrosis in kidney cortex at 20 mg/kg, ip by histopathological analysis; assay type: organism-based; set-up: dose 20 mg/kg, route intraperitoneal; conditions: in vivo
Mus musculus [16] = test: Renal toxicity in BALB/c mouse assessed as degeneration of renal tubules at 20 mg/kg, ip by histopathological analysis; assay type: organism-based; set-up: dose 20 mg/kg, route intraperitoneal; conditions: in vivo
Naegleria fowleri [17] = test: Antiparasitic activity against Naegleria fowleri ATCC 30215 trophozoites infected in BALB/c mouse assessed as mouse survival at 10 mg/kg, ip administered on days 3, 7 and 11 postinfection; assay type: functional, ATCC30215; conditions: route intraperitoneal; procedure, shortened: as §4
Naegleria fowleri [18] = test: Antiparasitic activity against Naegleria fowleri ATCC 30215 trophozoites at >1.56 ug/ml on day 4 by LDH release assay; assay type: functional; procedure, shortened: as §3
Naegleria fowleri [19] = test: Antiparasitic activity against Naegleria fowleri ATCC 30215 trophozoites assessed as inhibition of amoeba proliferation at 0.39 ug/ml on day 2; assay type: functional; conditions: ATCC 30215, 48 h
Procedure, shortened: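 Viable amoebae counted by hemacytometer with trypan blue on day 2, with light-microscope morphology. Triplicate wells, at least three repeats.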

Naegleria fowleri [20] = test: Antiparasitic activity against Naegleria fowleri ATCC 30215 trophozoites infected in BALB/c mouse assessed as mean time to death at 10 mg/kg, ip administered on days 3, 7 and 11 postinfection; assay type: functional, ATCC30215; conditions: route intraperitoneal; procedure, shortened: as §4
Mus musculus [21] = test: Blood urea nitrogen level in BALB/c mouse serum at 5 mg/kg, ip; assay type: ADME, organism-based; set-up: dose 5 mg/kg, route intraperitoneal; conditions: in vivo; procedure, shortened: as §2
Naegleria fowleri [22] = test: Antiparasitic activity against Naegleria fowleri ATCC 30215 trophozoites at 100 ug/ml on day 2 by LDH release assay; assay type: functional; procedure, shortened: as §3
Naegleria fowleri [23] = test: Antiparasitic activity against Naegleria fowleri ATCC 30215 trophozoites at 50 ug/ml on day 2 by LDH release assay; assay type: functional; procedure, shortened: as §3
Naegleria fowleri [24] = test: Antiparasitic activity against Naegleria fowleri ATCC 30215 trophozoites at 12.5 ug/ml on day 2 by LDH release assay; assay type: functional; procedure, shortened: as §3
Naegleria fowleri [25] = test: Antiparasitic activity against Naegleria fowleri ATCC 30215 trophozoites at 3.125 ug/ml on day 2 by LDH release assay; assay type: functional; procedure, shortened: as §3
Naegleria fowleri [26] = test: Antiparasitic activity against Naegleria fowleri ATCC 30215 trophozoites at 6.25 ug/ml on day 2 by LDH release assay; assay type: functional; procedure, shortened: as §3
Naegleria fowleri [27] = test: Antiparasitic activity against Naegleria fowleri ATCC 30215 trophozoites at 50 ug/ml on day 6 by LDH release assay; assay type: functional; procedure, shortened: as §3
Naegleria fowleri [28] = test: Antiparasitic activity against Naegleria fowleri ATCC 30215 trophozoites at 25 ug/ml on day 2 by LDH release assay; assay type: functional; procedure, shortened: as §3
Naegleria fowleri [29] = test: Antiparasitic activity against Naegleria fowleri ATCC 30215 trophozoites at 1.56 ug/ml on day 2 by LDH release assay; assay type: functional; procedure, shortened: as §3

| Structure (SMILES) | MIC (Naegleria fowleri [3]) [µg/mL] | Activity (Mus musculus [4]) [mg/dL] | Activity (Mus musculus [5]) [mg/dL] | Activity (Naegleria fowleri [6]) [%] | Activity (Naegleria fowleri [10]) [%] | MIC (Naegleria fowleri [11]) [µg/mL] | Activity (Naegleria fowleri [12]) [%] | Activity (Mus musculus [13]) [mg/dL] | MIC (Naegleria fowleri [14]) [µg/mL] | also measured |
| --- | --- | --- | --- | --- | --- | --- | --- | --- | --- | --- |
| CN(C)CCCN1c2ccccc2Sc2ccc(Cl)cc21 [CHLORPROMAZINE] | 12.5 (≈ 39.2 µM) | 36.3 | 38.4 | 64.4 | 75 | 12.5 (≈ 39.2 µM) | 35 | 57.5 | 12.5 (≈ 39.2 µM) | Activity [1]: Non-toxic; Activity (Mus musculus [2]): Non-toxic; Activity (Naegleria fowleri [7]): Active; Time (Naegleria fowleri [8]): 17.2 days; Activity (Naegleria fowleri [9]): 69.1%; Activity (Mus musculus [15]): Non-toxic; Activity (Mus musculus [16]): Non-toxic |
| C[C@@H]1[C@H](O)[C@@H](C)/C=C/C=C/C=C/C=C/C=C/C=C/C=C/[C@H](O[C@@H]2O[C@H](C)[C@@H](O)[C@H](N)[C@@H]2O)C[C@@H]2O[C@](O)(C[C@@H](O)C[C@@H](O)[C@H](O)CC[C@@H](O)C[C@@H](O)CC(=O)O[C@H]1C)C[C@H](O)[C@H]2C(=O)O [AMPHOTERICIN B] | 0.78 (≈ 0.844 µM) | 38.6 | 44.1 | 99.5 |  | 0.78 (≈ 0.844 µM) |  |  | 0.78 (≈ 0.844 µM) | Activity (Naegleria fowleri [17]): 40%; Activity (Naegleria fowleri [18]): >50%; inhibition at 0.39 µg/mL (Naegleria fowleri [19]): 100%; Time (Naegleria fowleri [20]): 17.3 days; Activity (Mus musculus [21]): 27.4 mg/dL |
| CCCCCCCCCCCCCCCCOP(=O)([O-])OCC[N+](C)(C)C [MILTEFOSINE] | 25 (≈ 61.3 µM) | 29.6 | 34.6 |  | 55 | 25 (≈ 61.3 µM) | 20 | 82.4 | 25 (≈ 61.3 µM) | Activity (Naegleria fowleri [22]): <30%; Activity (Naegleria fowleri [23]): <30%; Activity (Naegleria fowleri [24]): <30%; Activity (Naegleria fowleri [25]): <30%; Activity (Naegleria fowleri [26]): <30%; Activity (Naegleria fowleri [27]): 79.3%; Activity (Naegleria fowleri [28]): <30%; Activity (Naegleria fowleri [29]): <30% |
